Measured values reported in ChEMBL document CHEMBL3853327 (J Med Chem, 2016).

What was measured:
[1] = Inhibition of recombinant wild type HIV1 reverse transcriptase using DIG-dUTP/biotin-dUTP/dTTP assessed as suppression of biotin-dUTP incorporation after 1 hr by ELISA; design: species or system Human immunodeficiency virus 1
Procedure, shortened: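 Recombinant WT HIV-1 RT in a Roche colorimetric kit: template plus DIG-dUTP, biotin-dUTP and dTTP, ±inhibitor, 1 h at 37 °C. Product captured on streptavidin plate 1 h at 37 °C, anti-DIG-POD 1 h at 37 °C, ABTS developed at 25 °C, read at OD405. IC50 is the concentration inhibiting biotin-dUTP incorporation by 50%.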

[2] = tested on: Human immunodeficiency virus 1; experiment: Antiviral activity against HIV1 3B harboring reverse transcriptase Y188L mutant infected in human MT4 cells assessed as protection against virus induced cytotoxicity after 5 days by MTT assay; assay type: functional, cell-based; settings: Human immunodeficiency virus 1, 3B, MT4, 120 h
Procedure, shortened: (§1)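 MTT cytopathicity assay in MT-4 cells (6 × 10^5 cells/mL). Compounds serially diluted 5-fold in triplicate wells, run in parallel on infected and mock-infected cells. Virus added at 100−300 CCID50 per well. Viability read spectrophotometrically at 540 and 690 nm after 5 days, using the median OD of three wells. EC50 is the concentration giving 50% protection from viral cytopathogenicity.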

[3] = tested on: Human immunodeficiency virus 1; experiment: Antiviral activity against HIV1 3B harboring reverse transcriptase L100I mutant infected in human MT4 cells assessed as protection against virus induced cytotoxicity after 5 days by MTT assay; assay type: functional, cell-based; settings: Human immunodeficiency virus 1, 3B, MT4, 120 h; procedure, shortened: as §1
[4] = tested on: Human immunodeficiency virus 1; experiment: Antiviral activity against HIV1 3B harboring reverse transcriptase E138K mutant infected in human MT4 cells assessed as protection against virus induced cytotoxicity after 5 days by MTT assay; assay type: functional, cell-based; settings: Human immunodeficiency virus 1, 3B, MT4, 120 h; procedure, shortened: as §1
[5] = tested on: Human immunodeficiency virus 1; experiment: Antiviral activity against HIV1 3B harboring reverse transcriptase F227L/V106A double mutant infected in human MT4 cells assessed as protection against virus induced cytotoxicity after 5 days by MTT assay; assay type: functional, cell-based; settings: Human immunodeficiency virus 1, 3B, MT4, 120 h; procedure, shortened: as §1
[6] = tested on: Human immunodeficiency virus 1; experiment: Antiviral activity against HIV1 3B harboring reverse transcriptase K103N mutant infected in human MT4 cells assessed as protection against virus induced cytotoxicity after 5 days by MTT assay; assay type: functional, cell-based; settings: Human immunodeficiency virus 1, 3B, MT4, 120 h; procedure, shortened: as §1
[7] = Cytotoxicity against human mock-infected MT4 cells assessed as reduction in cell viability after 5 days by MTT assay; assay type: toxicity, cell-based
Procedure, shortened: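 Mock-infected MT-4 cells (6 × 10^5 cells/mL at seeding) with serial 5-fold compound dilutions in triplicate wells. Viability read by MTT after 5 days, absorbance at 540 and 690 nm, median OD of three wells. CC50 is the concentration reducing OD540 of mock-infected cells by 50%.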

[8] = Selectivity index, ratio of CC50 for human mock-infected MT4 cells to EC50 for wild type HIV1 3B harboring reverse transcriptase infected in human MT4 cells; assay type: toxicity, cell-based; settings: MT4 cells (mock-infected for CC50, HIV-1 infected for EC50)
Procedure, shortened: (§2)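 Selectivity index is CC50/EC50. CC50 is the concentration that reduces OD540 of mock-infected MT-4 cells by 50% in the 5-day MTT assay. EC50 is the 50% protection from virus-induced cytopathicity, measured in parallel on infected wells.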

[9] = Selectivity index, ratio of CC50 for human mock-infected MT4 cells to EC50 for HIV1 RES056 harboring reverse transcriptase K103N/Y181C double mutant infected in human MT4 cells; assay type: toxicity, cell-based; settings: MT4 cells (mock-infected for CC50, HIV-1 infected for EC50); procedure, shortened: as §2
[10] = tested on: Human immunodeficiency virus 1; experiment: Antiviral activity against wild type HIV1 3B harboring reverse transcriptase infected in human MT4 cells assessed as protection against virus induced cytotoxicity after 5 days by MTT assay; assay type: functional, cell-based; settings: Human immunodeficiency virus 1, 3B, MT4, 120 h
Procedure, shortened: as §1, with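 “wells.” for “wells. EC50 is the concentration giving 50% protection from viral cytopathogenicity.”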

[11] = Antiviral activity against HIV2 ROD harboring reverse transcriptase infected in human MT4 cells assessed as protection against virus induced cytotoxicity after 5 days by MTT assay; assay type: functional, cell-based, Human immunodeficiency virus type 2 (ISOLATE ROD); settings: Human immunodeficiency virus 2, MT4, 120 h; procedure, shortened: as §1
[12] = tested on: Human immunodeficiency virus 1; experiment: Antiviral activity against HIV1 RES056 harboring reverse transcriptase K103N/Y181C double mutant infected in human MT4 cells assessed as protection against virus induced cytotoxicity after 5 days by MTT assay; assay type: functional, cell-based; settings: Human immunodeficiency virus 1, RES056, MT4, 120 h
Procedure, shortened: as §1, with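 “wells.” for “wells. EC50 is the concentration giving 50% protection from viral cytopathogenicity.”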

[13] = Selectivity index, ratio of CC50 for human mock-infected MT4 cells to EC50 for HIV1 3B harboring reverse transcriptase Y181C mutant infected in human MT4 cells; assay type: toxicity, cell-based; settings: MT4 cells (mock-infected for CC50, HIV-1 infected for EC50); procedure, shortened: as §2
[14] = Selectivity index, ratio of CC50 for human mock-infected MT4 cells to EC50 for HIV1 3B harboring reverse transcriptase K103N mutant infected in human MT4 cells; assay type: toxicity, cell-based; settings: MT4 cells (mock-infected for CC50, HIV-1 infected for EC50); procedure, shortened: as §2
[15] = Selectivity index, ratio of CC50 for human mock-infected MT4 cells to EC50 for HIV1 3B harboring reverse transcriptase F227L/V106A double mutant infected in human MT4 cells; assay type: toxicity, cell-based; settings: MT4 cells (mock-infected for CC50, HIV-1 infected for EC50); procedure, shortened: as §2
[16] = Selectivity index, ratio of CC50 for human mock-infected MT4 cells to EC50 for HIV1 3B harboring reverse transcriptase E138K mutant infected in human MT4 cells; assay type: toxicity, cell-based; settings: MT4 cells (mock-infected for CC50, HIV-1 infected for EC50); procedure, shortened: as §2
[17] = Selectivity index, ratio of CC50 for human mock-infected MT4 cells to EC50 for HIV1 3B harboring reverse transcriptase L100I mutant infected in human MT4 cells; assay type: toxicity, cell-based; settings: MT4 cells (mock-infected for CC50, HIV-1 infected for EC50); procedure, shortened: as §2
[18] = Selectivity index, ratio of CC50 for human mock-infected MT4 cells to EC50 for HIV1 3B harboring reverse transcriptase Y188L mutant infected in human MT4 cells; assay type: toxicity, cell-based; settings: MT4 cells (mock-infected for CC50, HIV-1 infected for EC50); procedure, shortened: as §2
[19] = tested on: Human immunodeficiency virus 1; experiment: Antiviral activity against HIV1 3B harboring reverse transcriptase Y181C mutant infected in human MT4 cells assessed as protection against virus induced cytotoxicity after 5 days by MTT assay; assay type: functional, cell-based; settings: Human immunodeficiency virus 1, 3B, MT4, 120 h
Procedure, shortened: as §1, with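 “wells.” for “wells. EC50 is the concentration giving 50% protection from viral cytopathogenicity.”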

SMILES	IC50 [1]	EC50 [2]	EC50 [3]	EC50 [4]	EC50 [5]	EC50 [6]	CC50 at 120 h [7]	selectivity ratio [8]	selectivity ratio [9]	EC50 [10]	EC50 [11]	EC50 [12]	selectivity ratio [13]	selectivity ratio [14]	selectivity ratio [15]	selectivity ratio [16]	selectivity ratio [17]	selectivity ratio [18]	EC50 [19]
Cc1cc(C#N)cc(C)c1Oc1nc(Nc2ccc(C#N)cc2)nc(N)c1Br [ETRAVIRINE]	11 nM	20.5 nM	5.4 nM	14.4 nM	29.4 nM	2.4 nM	> 4590 nM												
Cc1cc(C#N)cc(C)c1Oc1nc(NC2CCN(Cc3ccc(F)cc3F)CC2)nc2ccsc12							4080 nM	185	< 1	22 nM	> 4080 nM								
Cc1cc(C#N)cc(C)c1Oc1nc(NC2CCN(Cc3ccc(Br)cc3)CC2)nc2ccsc12							24300 nM	916	12	26.6 nM	> 24300 nM	2030 nM							
Cc1cc(C)c(Oc2nc(NC3CCN(Cc4ccc(C(N)=O)cc4)CC3)nc3ccsc23)c(C)c1		42.6 nM	96.1 nM	21.9 nM	107 nM	8.7 nM	5810 nM	896	18	6.5 nM	> 5810 nM		135	671	54	265	60	136	42.7 nM
Cc1cc(C#N)cc(C)c1Oc1nc(NC2CCN(Cc3cccc(C#N)c3)CC2)nc2ccsc12							4520 nM	1090	13	4.14 nM	> 4530 nM	360 nM							
CCOC(=O)c1ccc(CN2CCC(Nc3nc(Oc4c(C)cc(C#N)cc4C)c4sccc4n3)CC2)cc1		4670 nM	11300 nM	1020 nM	12800 nM	511 nM	≥ 231000 nM	≥ 1440	1	161 nM	> 231000 nM		> 62	> 446	> 20	> 227	> 20	> 49	3710 nM
CC(=O)NS(=O)(=O)c1ccc(CN2CCC(Nc3nc(Oc4c(C)cc(C#N)cc4C)c4sccc4n3)CC2)cc1		13.6 nM	20.8 nM	8.8 nM	8.8 nM	8.2 nM	> 3030 nM	> 576	20	5.2 nM	> 3030 nM		> 104	> 369	> 340	> 340	> 145	> 222	28.8 nM
CC(C)Nc1cccnc1N1CCN(C(=O)c2cc3cc(NS(C)(=O)=O)ccc3[nH]2)CC1 [DELAVIRDINE]							> 43800 nM	> 67				> 43800 nM							
Cc1cc(C#N)cc(C)c1Oc1nc(NC2CCN(Cc3cccc(S(N)(=O)=O)c3)CC2)nc2ccsc12		12.8 nM	28.4 nM	6.5 nM	8.5 nM	≤ 7.6 nM	> 228000 nM	> 96000	> 120	2.4 nM	> 228000 nM		> 10900	> 30100	> 26700	> 35200	> 8030	> 17800	20.9 nM
